One data set addresses T1, Nox4 (Homo sapiens, UniProt Q9NPH5).
T1 sequence (Q9NPH5 1-578): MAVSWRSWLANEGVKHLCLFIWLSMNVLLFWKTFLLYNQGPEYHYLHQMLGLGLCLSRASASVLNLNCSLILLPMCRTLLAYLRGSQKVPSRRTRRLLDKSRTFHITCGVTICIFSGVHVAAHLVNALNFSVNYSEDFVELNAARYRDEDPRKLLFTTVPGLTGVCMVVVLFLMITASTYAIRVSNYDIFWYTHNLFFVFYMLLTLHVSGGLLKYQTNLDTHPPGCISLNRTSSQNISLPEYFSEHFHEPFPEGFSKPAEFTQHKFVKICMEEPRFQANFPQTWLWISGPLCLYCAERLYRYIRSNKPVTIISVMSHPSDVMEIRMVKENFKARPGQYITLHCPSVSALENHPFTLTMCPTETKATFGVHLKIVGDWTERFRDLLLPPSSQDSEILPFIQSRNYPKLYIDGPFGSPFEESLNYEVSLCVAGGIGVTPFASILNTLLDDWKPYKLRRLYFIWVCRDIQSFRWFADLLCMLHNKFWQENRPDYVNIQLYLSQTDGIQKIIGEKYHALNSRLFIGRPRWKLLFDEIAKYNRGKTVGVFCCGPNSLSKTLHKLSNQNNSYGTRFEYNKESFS
T1 sequence (P13498 2-195 partner limits assumed): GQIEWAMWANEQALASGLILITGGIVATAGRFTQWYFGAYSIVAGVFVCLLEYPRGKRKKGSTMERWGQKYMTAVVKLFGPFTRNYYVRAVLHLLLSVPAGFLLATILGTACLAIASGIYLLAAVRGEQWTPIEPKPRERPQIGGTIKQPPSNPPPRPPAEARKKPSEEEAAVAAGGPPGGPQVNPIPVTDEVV
The data set is described as follows: Amplex Red assay of constitutive Nox4 activity. The note with it: for Nox4 activity (in words): Amplex Red, COS-Nox4 cells. It is filed as cell-based. The method, boiled down:
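Transiently transfected COS-Nox4 cells, unstimulated (constitutive activity), pretreated with various test compound concentrations for 15 min. The initial rate of H2O2 production is read by Amplex Red fluorescence. Results are given as % of vehicle control, mean ± SEM of 3–7 independent experiments; IC50 comes from the concentration–response curve.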

A further data set has as its target T2, Nox1 (Homo sapiens, UniProt Q9Y5S8).
T2 sequence (Q9Y5S8 1-564): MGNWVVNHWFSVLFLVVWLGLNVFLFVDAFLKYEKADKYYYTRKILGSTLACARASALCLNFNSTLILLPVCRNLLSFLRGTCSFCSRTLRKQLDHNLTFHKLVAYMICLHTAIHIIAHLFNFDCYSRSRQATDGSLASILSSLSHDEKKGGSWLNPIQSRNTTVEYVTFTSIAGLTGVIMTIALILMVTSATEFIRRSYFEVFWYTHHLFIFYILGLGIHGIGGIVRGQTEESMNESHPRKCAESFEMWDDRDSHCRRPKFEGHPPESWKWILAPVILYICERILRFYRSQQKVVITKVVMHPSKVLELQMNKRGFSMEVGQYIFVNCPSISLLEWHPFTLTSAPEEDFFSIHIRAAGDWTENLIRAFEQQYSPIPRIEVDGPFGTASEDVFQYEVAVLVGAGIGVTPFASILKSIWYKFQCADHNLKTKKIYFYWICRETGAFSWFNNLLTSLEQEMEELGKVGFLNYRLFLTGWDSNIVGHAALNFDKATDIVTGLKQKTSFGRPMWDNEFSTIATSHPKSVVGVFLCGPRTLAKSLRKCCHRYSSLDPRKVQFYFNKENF
T2 sequence (P13498 2-195 partner limits assumed): T1 sequence (P13498 2-195 partner limits assumed)
It is filed as cell-based. Particulars: for Nox1 activity (in words): summary of Table 1.

Another data set has as its target T3, Nox5 (Homo sapiens, UniProt Q96PH1).
T3 sequence (Q96PH1 1-765): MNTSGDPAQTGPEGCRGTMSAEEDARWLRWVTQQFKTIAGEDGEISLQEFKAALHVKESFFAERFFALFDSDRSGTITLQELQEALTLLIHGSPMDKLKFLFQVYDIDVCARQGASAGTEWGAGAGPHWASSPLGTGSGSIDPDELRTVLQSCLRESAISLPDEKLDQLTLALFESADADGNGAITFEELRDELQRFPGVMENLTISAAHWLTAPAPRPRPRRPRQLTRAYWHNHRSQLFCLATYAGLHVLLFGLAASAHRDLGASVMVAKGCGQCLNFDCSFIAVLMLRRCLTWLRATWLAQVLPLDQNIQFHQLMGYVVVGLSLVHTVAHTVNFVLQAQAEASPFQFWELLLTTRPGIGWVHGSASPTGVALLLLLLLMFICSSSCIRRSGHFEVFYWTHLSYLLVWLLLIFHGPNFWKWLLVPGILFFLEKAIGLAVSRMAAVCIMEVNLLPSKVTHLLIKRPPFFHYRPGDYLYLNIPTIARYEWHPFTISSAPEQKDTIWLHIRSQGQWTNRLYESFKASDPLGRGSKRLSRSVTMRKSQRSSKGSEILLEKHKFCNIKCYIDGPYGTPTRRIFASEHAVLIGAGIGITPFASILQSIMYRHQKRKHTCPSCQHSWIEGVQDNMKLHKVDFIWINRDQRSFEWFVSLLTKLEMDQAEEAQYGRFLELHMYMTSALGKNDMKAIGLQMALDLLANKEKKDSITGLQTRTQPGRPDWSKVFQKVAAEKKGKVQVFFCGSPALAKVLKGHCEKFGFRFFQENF
The data set is described as follows: L-012 assay of Nox5 activity in HEK-Nox5 cells. The note with it: summary of Table 1. The class given is cell-based.

Data set [1] deals with T4, Nox2 (Homo sapiens, UniProt P04839).
T4 sequence (P04839 2-570 limits assumed): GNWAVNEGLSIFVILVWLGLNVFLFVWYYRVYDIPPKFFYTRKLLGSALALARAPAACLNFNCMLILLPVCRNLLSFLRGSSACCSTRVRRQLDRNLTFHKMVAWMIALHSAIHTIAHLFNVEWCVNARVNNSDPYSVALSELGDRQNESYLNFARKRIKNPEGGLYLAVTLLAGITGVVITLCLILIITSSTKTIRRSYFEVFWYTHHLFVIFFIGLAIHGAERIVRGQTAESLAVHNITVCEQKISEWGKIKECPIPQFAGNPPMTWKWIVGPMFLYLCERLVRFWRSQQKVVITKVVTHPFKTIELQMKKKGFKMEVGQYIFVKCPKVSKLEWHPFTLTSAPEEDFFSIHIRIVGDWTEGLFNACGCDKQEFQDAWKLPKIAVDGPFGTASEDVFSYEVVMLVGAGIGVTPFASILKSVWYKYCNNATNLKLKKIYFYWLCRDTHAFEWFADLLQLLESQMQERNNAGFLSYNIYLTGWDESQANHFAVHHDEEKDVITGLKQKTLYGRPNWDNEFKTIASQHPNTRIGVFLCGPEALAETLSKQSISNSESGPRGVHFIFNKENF
T4 sequence (P13498 2-195 partner limits assumed): T1 sequence (P13498 2-195 partner limits assumed)
The data set is described as follows: Amplex Red assay of ROS generation in whole COS-Nox2 cells. It is filed as cell-based. In outline:
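Whole COS-Nox2 cells stimulated with 5 μM PMA, with SOD added to convert O2•− to H2O2. H2O2 is read by Amplex Red fluorescence across a concentration range of test compound. Activity is expressed as % of vehicle control, as mean ± SEM of 3–7 independent experiments; IC50 is derived from the concentration–response curve.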

In data set [2] the target is T4, Nox2. The data set is described as follows: L-012 chemiluminescence assay of O2•− generation in whole COS-Nox2 cells. The class given is cell-based. The method, boiled down: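 Stable Nox2-transfected COS cells, stimulated with 5 μM PMA; O2•− is detected by L-012 chemiluminescence. The primary screen of library compounds ran at 100, 50, 25 and 12.5 μM. Follow-up concentration–response data are expressed as % of vehicle control (mean ± SEM of 3–7 independent experiments), and IC50 is extrapolated from the curve slope.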

In data set [3] the target is T4, Nox2. The data set is described as follows: Cell-free Nox2 activity in lysed COS-Nox2 cells. The class given is biochemical. The note with it: 6.3 μM compound; COS-Nox2 cell lysate, 130 μM LiDS, 180 μM NADPH. The method, boiled down: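 Cell-free system: COS-Nox2 cell lysate is preincubated with test compound for 15 min at 25 °C. Subunits are assembled with 130 μM LiDS, and the reaction is started with 180 μM NADPH. O2•− is measured as the initial linear rate of SOD-inhibitable cytochrome C reduction, in nmol O2•− per min per 10^7 cell equivalents.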

The next data set concerns cell viability. The data set is described as follows: CytoTox-Glo cell viability assay. The class given is cell-based. The note with it: only at the highest concentration tested.

From publication PMC3897123 (MedChemComm, 2013) come the findings set out here.

For `C=C(C)C[C@H]1[C@H]2c3c(Br)cccc3[C@H](CC2(C)C)N1Cc1ccnc2ccccc12` [Compound 11b], the IC50 (in general, the concentration that inhibits the measured activity by half) on Nox4 is greater than 100 µM.
Consider `C=C(C)C[C@H]1[C@H]2c3c(Br)cccc3[C@H](CC2(C)C)N1Cc1cccs1` [Compound 11h], for which, at Nox1, the “Nox1 activity (in words)” value is given as “virtually no effect”. Further, on Nox4, the IC50 is greater than 100 µM and the “Nox4 activity (in words)” value was “virtually no effect”. For the same compound, on Nox5, the “Nox5 activity (in words)” value is listed as “virtually no effect”.
Take `C=C(C)C[C@@H]1N[C@H]2CC(C)(C)[C@@H]1c1c(-c3cccnc3)cccc12` [Compound 12d]: the IC50 at Nox2 [1] and against Nox2 [2] was greater than 100 µM in each case.
`C=C(C)C[C@H]1[C@H]2c3c(Br)cccc3[C@H](CC2(C)C)N1S(=O)(=O)c1ccc(F)cc1` [Compound 14b] yielded an IC50 on Nox4 greater than 100 µM.
As for `C=C(C)C[C@@H]1N[C@H]2CC(C)(C)[C@@H]1c1c(Br)cccc12` [Compound 7], the “LiDS-stimulated O2•− generation” value on Nox2 [3] is “almost non-stimulated levels”. Moreover, in the data set on cell viability, the “Effect on cell viability” value is on record as “effect on cell viability”.
Take `C=C(C)C[C@H]1[C@H]2c3c(-c4ccc(Cl)c(Cl)c4)cccc3[C@H](CC2(C)C)N1Cc1ccc2c(c1)OCO2` [Compound 12b]: the IC50 against Nox4 is greater than 100 µM.
Consider `CC(C)C[C@@H]1N[C@H]2CC(C)(C)[C@@H]1c1c(Br)cccc12` [Compound 13], for which the “Nox2 inhibitory activity (in words)” value at Nox2 [2] (text summary of Table 1 (Amplex Red and L-012 assays)) was “retained inhibitory activity”. Besides, at Nox1, the “Nox1 activity (in words)” value is given as “retained inhibitory activity”. For the same compound, the “Nox5 activity (in words)” value at Nox5 is recorded as “retained inhibitory activity”. The “Effect on cell viability” value in the data set with cell viability is listed as “effect on cell viability”.
For the compound `C=C(C)C[C@H]1[C@H]2c3c(Br)cccc3[C@H](CC2(C)C)N1Cc1c[nH]c2ccccc12` [Compound 11c], the IC50 against Nox4 was greater than 100 µM.
Take `C=C(C)C[C@@H]1N[C@H]2CC(C)(C)[C@@H]1c1ccccc12` [Compound 8]: the “Activity in primary screen” value at Nox2 [2] (UPCMLD library screen at 100, 50, 25, and 12.5 μM, L-012, COS-Nox2 cells) is “inactive”. This compound displayed an IC50 on Nox4 greater than 100 µM.
In the case of `C=C(C)C[C@H]1[C@H]2c3c(Br)cccc3[C@H](CC2(C)C)N1CCCCC` [Compound 11g], on Nox1, the “Nox1 activity (in words)” value was “virtually no effect”. Besides, on Nox4, the “Nox4 activity (in words)” value is recorded as “virtually no effect”. Also, at Nox5, the “Nox5 activity (in words)” value is “virtually no effect”.
Turning to `C=C(C)C[C@H]1[C@H]2c3c(Br)cccc3[C@H](CC2(C)C)N1S(C)(=O)=O` [Compound 14a], the IC50 against Nox1 was greater than 100 µM.
